Only some compounds are listed: those with a hit (about 2.7% of all), similar ones and a draw of the others.
sdo1 growth – sdo1-depleted yeast growth rescue; AID 817; z-score at 10 µM; hit rate 0.21% among 140,000; S. cerevisiae sdo1-depleted JHY4D growth rescue, OD600 30 h; hits give high values; pdr5 snq2 efflux-pump mutant strain;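 active means z-score above 3 at both the 24 hr and the 30 hr optical density reads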;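 further: z-score against mean and SD of all compound wells on the same plate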
BB579 growth dn – reduces growth of yeast BB579 in restrictive medium | hit rate 0.51% among 140,000 | inhibition, % at 10 µM | S. cerevisiae BB579 growth, OD615, 48 h;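 active means inhibition above a set limit, 3 SD over the mean compound inhibition, cut at about 44% in these data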
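System: DeaD yeast strain BB579; buffer or medium: CSMM-D dextrose restrictive medium; technique: OD at 615 nm; schedule: 4 h cell preincubation, 48 h compound exposure, 30 °C humidified; doses: single 10 µM dose; controls: amphotericin B 10 µg/mL, positive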
RAM network inh – inhibitors of the yeast RAM network. S. cerevisiae dse1pr::URA3 reporter, 5-FOA growth OD615, 2 d; analog-sensitive cbk1-as2 kinase mutant strain. inhibition, % at 50 µM. hit rate 1.8% among 190,000;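 active means inhibition above a set limit, 3 SD over mean compound inhibition, cut at about 8.4% in these data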;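 further: 0% = DMSO-only wells with no growth and 100% = 10 µM 1-NA-PP1 full growth; inhibition rescues growth on 5-FOA so higher OD means more RAM inhibition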
Yeast lifespan up – yeast lifespan extension; S. cerevisiae growth with nicotinamide, OD615; deaD strain in restrictive glucose medium; inhibition of the nicotinamide effect, % at 10 µM; hit rate 0.68% among 130,000; AID 775;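 active means inhibition above a set limit, placed 3 SD over the median of all compounds, cut at about 26% in these data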;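 further: 0% = nicotinamide-treated wells and 100% = cells grown without nicotinamide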
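Assay system: engineered S. cerevisiae DeaD replicative-lifespan strain, galactose-grown log-phase cells; medium: restrictive CSMM-D dextrose medium; also added: nicotinamide, 1.5 mM, co-present with compound; schedule: 48 h compound exposure at 30 °C, humidified; detection: absorbance at 615 nm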
* = called active by the depositor; . = not tested or not shown.

SMILES	sdo1 growth	BB579 growth dn	RAM network inh	Yeast lifespan up
CCOCCCNC(=S)N1CCC(NC(=O)C23CC4CC(CC(C4)C2)C3)CC1	.	.	1.7	.
CCOC(=O)C(=O)Nc1nnc(SCc2ccc(F)cc2)s1	0.15	-2.3	-0.1	35.4*
CCOC(=O)c1c(C)n(OCc2ccccc2)c2ccc3nonc3c12	-0.34	-42.2	10.3*	-9.5
O=C1OCC(CO)(CO)N=C1NNc1ccc(Cl)c(Cl)c1	-1.99	97.9*	-0.8	-19.3
COc1ccc(CNC(=O)COC(=O)CCc2c[nH]c3ccccc23)cc1	.	.	0.7	.
O=C(CN(Cc1cccs1)C(=O)c1csnn1)NC1CCCC1	0.69	-17.9	1.0	.
CCN(CC(=O)NC(C)(C)C)C(=O)C(c1ccccc1)c1ccccc1	.	.	0.6	.
O=C(NCc1ccco1)c1c(O)c2cccc3c2n(c1=O)CCC3	-0.69	-45.6	6.0	46.7*
COc1ccc(C(=O)NC(C(=O)NCCc2ccc3c(c2)OCCO3)C(C)C)cc1 (stereo not drawn)	.	.	6.7	.
COc1ccccc1/C=C(\NC(=O)c1ccc(OC)c(OC)c1)C(=O)Nc1ccc([N+](=O)[O-])cc1	0.47	-18.9	8.5*	4.8
O=C1NC(c2ccccc2)=C(c2nc3ccccc3s2)C(c2ccc(F)cc2)N1 (stereo not drawn)	-1.8	-11.1	6.5	15.3
CCNS(=O)(=O)c1ccc(CCC(=O)NCc2ccccc2)cc1	.	.	0.4	.
COc1cc(NC(=S)N2CCc3ccccc3C2)cc(OC)c1	.	.	0.9	.
Cn1c(N)c(C(=O)COC(=O)c2cc(C3CC3)nc3ccccc23)c(=O)n(Cc2ccccc2)c1=O	-0.04	-32.0	3.0	16.5
CCc1nc2ccccc2c(=O)n1NC(=O)c1c(O)c2cccc3c2n(c1=O)CCC3	-2.84	83.4*	2.6	-5.8
CCn1c(C)cc(/C=C2/NC(=O)N(Cc3ccccc3F)C2=O)c1C	-0.05	-26.5	2.5	1.5
CCOC(=O)c1c(NC(=O)Cn2ccsc2=N)sc(C)c1C	.	.	0.7	.
COc1ccccc1NC(=O)Cn1cnc2sc(C)c(S(=O)(=O)N3CCCCC3)c2c1=O	0.36	-42.7	8.9*	7.9
COC(=O)c1cc(NC(=O)/C=C/c2ccccc2)ccc1O	.	.	-0.2	.
CC(/C=C1\SC(=S)N(CC(=O)N2CCN(c3ccccc3)CC2)C1=O)=C\c1ccccc1	0.79	-39.2	9.8*	4.6
COc1ccccc1NC(=O)c1ccc(NC(=O)CN2C(=O)CN(C)C2=O)cc1	.	.	1.5	.
COC(=O)c1c(NC(=O)c2nc3ccccc3s2)sc2c1CCN(C(C)=O)C2	-0.39	-29.8	1.3	-0.8
O=C1c2ccccc2-c2onc3c(Oc4ccccc4)cc(O)c1c23	-1.18	-45.6	3.1	91.8*
COc1ccccc1N1CC(C(=O)Nc2nnc(SCc3ccccn3)s2)CC1=O (stereo not drawn)	0.98	-14.1	1.8	29.7*
CC(C)CN=C(NS(=O)(=O)c1ccccc1)C(Cl)(Cl)Cl	-1.86	-26.6	0.5	43.6*
SMILES	sdo1 growth	BB579 growth dn	RAM network inh	Yeast lifespan up
CCOC(=O)C1=C(O)/C(=C/c2ccc(OCC(=O)O)c(OCC)c2)SC1=Nc1ccccc1	.	.	10.3*	.
COc1ccc(-c2noc(CSc3nnc(CCc4ccccc4)n3-c3ccccc3)n2)cc1OC	-1.42	-56.0	1.8	-0.6
CCOc1ccc(N(CC(=O)NCC2CCCO2)C(=O)CCC(=O)Nc2nccs2)cc1 (stereo not drawn)	.	.	0.1	.
Cc1cc(C(=O)COC(=O)c2ccc[nH]c2=O)c(C)n1-c1ccc(F)cc1	0.84	53.8*	-1.0	17.0
CCOC(=O)c1c(C)[nH]c(C(=O)Cn2nnc(-c3ccccc3)n2)c1C	-0.72	-50.0	8.9*	-3.5
O=C(NC12CC3CC(CC(C3)C1)C2)c1ccc(=O)oc1	-0.24	-47.1	8.7*	-2.6
OCCC1CN(Cc2cn[nH]c2C2CCCCC2)CCN1C1CCCC1 (stereo not drawn)	.	.	4.5	.
O=c1c(Cl)c(Cl)cnn1Cc1ccc(F)cc1	.	.	1.2	.
O=C(CN1CCN(S(=O)(=O)c2ccccc2F)CC1)Nc1ccccc1C(=O)c1ccccc1	.	.	10.5*	.
CCNC(=S)SCCOc1ccc(C)cc1	0.62	-2.1	-1.2	-8.6
CC1(C(=O)N(Cc2ccccc2)Cc2ccccc2)CC1(Br)Br (stereo not drawn)	-0.83	-23.8	8.8*	4.8
Cc1csc(NC(=O)C2CCN(S(=O)(=O)c3ccccc3F)CC2)n1	.	.	0.6	.
CC1CCCC(C)N1C(=O)COc1ccc(C(=O)N/N=C/c2ccc(C(=O)O)cc2)cc1 (stereo not drawn)	.	.	4.5	.
CCn1c(=O)c(C(=O)NCc2ccc(OC)c(OC)c2)c(O)c2ccccc21	-1.48	-50.7	4.3	-3.6
Cc1noc(NS(=O)(=O)c2ccc(N/C=C\C(=O)c3ccc(F)cc3)cc2)c1C	.	.	8.6*	.
CC1CC/C(=C\c2ccc3c(c2)OCO3)C(=O)/C1=C/c1ccc2c(c1)OCO2 (stereo not drawn)	-0.4	-16.7	10.0*	-7.0
CC1=NN(c2nc(-c3ccccc3)cs2)C(=O)C1N=Nc1ccccc1 (stereo not drawn)	.	.	4.6	.
O=C(CCn1c(=O)c2ccccc2n(Cc2cc(=O)n3ccccc3n2)c1=O)NCc1ccco1	-0.01	-54.2	10.9*	7.5
Cc1cc(N/N=C/c2ccccc2O)nc(-c2ccccc2O)n1	-1.63	-19.2	1.8	-6.3
CCOC(=O)c1ccc(-n2[nH]c(-c3ccccc3)cc2=O)cc1	-0.75	96.9*	9.6*	-18.3
CCCCCOC(=O)CSc1nc2c(c(=O)[nH]c(=O)n2C)n1CCc1ccccc1	-1.38	-26.9	3.1	91.7*
CC(C)(C)c1cc(C(c2cccnc2)N2CCN(CCO)CC2)cc(C(C)(C)C)c1O (stereo not drawn)	-2.23	95.7*	-1.5	17.6
CC(Oc1ccc(Cl)cc1)c1ccnn1S(=O)(=O)c1ccc(Cl)cc1 (stereo not drawn)	-0.32	-44.9	3.2	-5.3
CCC(C)c1ccccc1NC(=O)Cc1coc2cc3c(cc12)CCC3 (stereo not drawn)	-0.67	-46.5	9.5*	15.9
O=C(CCl)N(c1ccccc1)C1CCCCC1	.	.	1.6	.
SMILES	sdo1 growth	BB579 growth dn	RAM network inh	Yeast lifespan up
CC(C)CC(=O)N1CC(C)N(C(=O)CC(C)C)CC1C (stereo not drawn)	1.67	-24.2	1.2	5.5
CCCCCCCCc1nc(SC(C)C(=O)O)n[nH]1 (stereo not drawn)	.	.	-0.5	.
CC(=O)c1c(O)cc(C)n(Nc2nc(C)cc(C)n2)c1=O	0.07	-18.0	-1.3	32.3*
O=C(NCc1ccccc1F)c1ccc(S(=O)(=O)Nc2cccc(C(F)(F)F)c2)cc1	-0.76	-13.5	1.4	1.2
CSc1nnc(Cc2sc(-c3ccccc3)nc2-c2ccccc2)o1	-1.22	-36.4	4.0	-5.7
COc1ccccc1NS(=O)(=O)c1cccc(C(=O)OCC(=O)Nc2cc(C)on2)c1	-0.2	-48.8	3.4	-9.9
Cc1nc2ccccc2c2nc3ccccc3n12	-1.71	91.7*	2.3	-19.3
O=C(/C=C/c1ccc2c(c1)OCO2)NCCSCc1ccc(Cl)cc1	-1.28	-15.2	0.2	-4.6
O=c1c2cccc3c2c(nn1CN1CCOCC1)-c1ccccc1-3	-0.04	93.5*	0.7	-18.7
Cc1ccc(NCc2ccccc2OCc2ccccc2F)cc1	0.19	-32.5	1.2	-11.4
Cc1ccc(/C=C/C(=O)O)cc1S(=O)(=O)Nc1ccc2c(c1)OCO2	.	.	8.8*	.
